According to PubChem BioAssay AID651944 (The Scripps Research Institute Molecular Screening Center, 2012):
The source made the active and inactive calls.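 The calls were made as follows: active = IC50 at or below 10 µM; inactive = IC50 above 10 µM.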

System: E. coli V66 + mutant T4 phage, OD growth
Assay: OD loss of phage-infected RecBCD+ E. coli – absorbance, round 2, counter-screen for AddAB inhibitor project, dose response (AID 651944)
Summary of the method: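 assay system = recBCD+ Escherichia coli strain V66 challenged with mutant T4 phage | schedule = compound preincubation 60 min, then phage 18 h, 37 °C | compound = 10-point threefold dilution series, top nominal 118.6 µM | benchmarks = high control ciprofloxacin, low control DMSO | signal = absorbance at 600 nm | replicates = triplicate | measure = IC50 from four-parameter curve fit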

Structure (SMILES) | IC50
CCn1cc(C(=O)O)c(=O)c2cnc(N3CCN(C(=S)NCc4ccccc4)CC3)nc21 | > 119 µM (inactive)
CCn1cc(C(=O)O)c(=O)c2cnc(N3CCN(C(=S)Nc4ccc(Cl)cc4)CC3)nc21 | 80.9 µM (inactive)
CCn1cc(C(=O)O)c(=O)c2cnc(N3CCN(C(=S)Nc4ccccc4F)CC3)nc21 | > 119 µM (inactive)
CCn1cc(C(=O)O)c(=O)c2cnc(N3CCN(C(=S)Nc4cccc(C(F)(F)F)c4)CC3)nc21 | 77.8 µM (inactive)
CCn1cc(C(=O)O)c(=O)c2cnc(N3CCN(C(=S)NC(=O)c4cccc(C)c4)CC3)nc21 | > 39.5 µM (inactive)
CCn1cc(C(=O)O)c(=O)c2cnc(N3CCN(C(=S)Nc4ccccc4OC)CC3)nc21 | > 119 µM (inactive)
